Test results from ChEMBL document CHEMBL3808357, “Discovery of N-(3-((1-Isonicotinoylpiperidin-4-yl)oxy)-4-methylphenyl)-3-(trifluoromethyl)benzamide (CHMFL-KIT-110) as a Selective, Potent, and Orally Available Type II c-KIT Kinase Inhibitor for Gastrointestinal Stromal Tumors (GISTs)” (J Med Chem, 2016).
Active and inactive are the calls of the source. The calls are words filed in the database; no cut-off is given here.

Key:
[1] = target: Mast/stem cell growth factor receptor Kit (Homo sapiens) (UniProt P10721); assay: Inhibition of cKIT autophosphorylation at Y823 in human GIST48B cells up to 10 uM after 2 hrs by Western blot analysis; type: cell-based
Sequence of Mast/stem cell growth factor receptor Kit (Homo sapiens) (P10721 whole entry, the tested form may be a part): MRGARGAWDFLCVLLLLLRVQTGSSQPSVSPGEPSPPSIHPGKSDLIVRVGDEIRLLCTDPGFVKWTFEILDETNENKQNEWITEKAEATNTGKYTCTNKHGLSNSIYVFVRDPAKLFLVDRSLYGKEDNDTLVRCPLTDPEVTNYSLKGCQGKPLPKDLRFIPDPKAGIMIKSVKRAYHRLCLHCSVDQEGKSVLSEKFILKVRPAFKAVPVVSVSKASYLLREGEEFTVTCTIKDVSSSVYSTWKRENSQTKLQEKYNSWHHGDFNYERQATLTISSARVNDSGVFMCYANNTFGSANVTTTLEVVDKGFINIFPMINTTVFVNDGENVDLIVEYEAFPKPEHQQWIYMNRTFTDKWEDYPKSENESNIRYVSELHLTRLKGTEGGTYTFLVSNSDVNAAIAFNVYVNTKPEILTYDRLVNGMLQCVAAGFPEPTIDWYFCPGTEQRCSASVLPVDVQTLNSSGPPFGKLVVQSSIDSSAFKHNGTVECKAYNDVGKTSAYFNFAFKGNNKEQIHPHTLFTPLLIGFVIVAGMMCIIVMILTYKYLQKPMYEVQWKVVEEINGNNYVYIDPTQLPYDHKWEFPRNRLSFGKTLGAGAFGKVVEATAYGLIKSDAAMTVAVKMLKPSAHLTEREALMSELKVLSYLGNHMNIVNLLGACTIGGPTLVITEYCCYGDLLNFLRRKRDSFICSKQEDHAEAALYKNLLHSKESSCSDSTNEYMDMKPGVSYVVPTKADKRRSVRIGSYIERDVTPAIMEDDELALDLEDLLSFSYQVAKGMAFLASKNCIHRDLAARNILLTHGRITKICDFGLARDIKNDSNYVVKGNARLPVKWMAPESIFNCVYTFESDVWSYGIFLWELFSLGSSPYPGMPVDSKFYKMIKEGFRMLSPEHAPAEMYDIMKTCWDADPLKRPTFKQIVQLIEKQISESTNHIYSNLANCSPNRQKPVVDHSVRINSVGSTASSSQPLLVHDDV

[2] = AUC(0 to t) in Sprague-Dawley rat plasma at 1 mg/kg, iv; type: ADME, organism-based
Outline: (§1)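 Male Sprague-Dawley rats, 8 weeks old, fasted overnight, dosed iv or orally. Formulation was 5% DMSO/40% PEG400/55% saline at 1 mg/mL. Blood (~0.2 mL) was drawn from the jugular vein into heparin. Sampling: iv at 1 min to 8 h; oral at 5 min to 24 h. Plasma was separated by centrifugation at 2−8 °C and stored at −80 °C.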

[3] = Antiproliferative activity against human HL60 cells assessed as reduction in cell viability after 72 hrs by celltiter-glo/CCK8 assay; type: functional; details: HL-60, 72 h
Outline: (§2)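 Cells were seeded at 1 to 3 × 10⁴ cells/mL with serial compound concentrations and incubated 72 h at 37 °C, 5% CO₂. Viability was read by CellTiter-Glo luminescence or CCK-8 absorbance (450/655 nm). GI50 values are from triplicate testing. GIST-T1 and CHO were grown in DMEM/10% FBS; GIST-882, GIST-48B and MV4-11 in IMDM/10% FBS; other lines in RPMI 1640/10% FBS.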

[4] = Antiproliferative activity against human GIST48B cells assessed as reduction in cell viability after 72 hrs by celltiter-glo/CCK8 assay; type: functional; outline: as §2
[5] = target: Mast/stem cell growth factor receptor Kit (Homo sapiens) (UniProt P10721); assay: Inhibition of cKIT in human GIST48B cells assessed as suppression of S6K phosphorylation at T389 up to 10 uM after 2 hrs by Western blot analysis; type: cell-based
[6] = AUC(0 to t) in Sprague-Dawley rat plasma at 10 mg/kg, po; type: ADME, organism-based; outline: as §1
[7] = target: Mast/stem cell growth factor receptor Kit (Homo sapiens) (UniProt P10721); assay: Inhibition of cKIT autophosphorylation at Y703 in human GIST882 cells up to 10 uM after 2 hrs by Western blot analysis; type: cell-based
[8] = system: Mast/stem cell growth factor receptor Kit (Homo sapiens), P10721 [D816V]; assay: Inhibition of Tel-fused cKIT D816V mutant (unknown origin) transfected in mouse BAF3 cells assessed as decrease in cell proliferation after 72 hrs by celltiter-glo/CCK8 assay; type: cell-based
Sequence of Mast/stem cell growth factor receptor Kit (Homo sapiens), P10721 [D816V] (P10721 whole entry D816V, the tested form may be a part): as the sequence (P10721 whole entry, the tested form may be a part) above, with D816V counted along it
Outline: (§3)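 Stable BaF3 lines made by retroviral transduction with mutagenized TEL-KIT MSCV vectors, puromycin selection 48 h, then gradual IL-3 withdrawal until IL-3-independent; grown in RPMI 1640 with 10% FBS. Cells at 1 to 3 × 10⁴ cells/mL exposed to a concentration series for 72 h; viability read by CellTiter-Glo luminescence or CCK-8 absorbance (450/655 nm); GI50 from triplicate testing.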

[9] = target: Mast/stem cell growth factor receptor Kit (Homo sapiens) (UniProt P10721); assay: Inhibition of cKIT in human GISTT1 cells assessed as suppression of S6K phosphorylation at T389 up to 10 uM after 2 hrs by Western blot analysis; type: cell-based
[10] = target: Platelet-derived growth factor receptor alpha (Homo sapiens) (UniProt P16234); assay: Inhibition of PDGFRalpha phosphorylation at Y849 in human GISTT1 cells up to 10 uM after 2 hrs by Western blot analysis; type: cell-based
Sequence of Platelet-derived growth factor receptor alpha (Homo sapiens) (P16234 whole entry): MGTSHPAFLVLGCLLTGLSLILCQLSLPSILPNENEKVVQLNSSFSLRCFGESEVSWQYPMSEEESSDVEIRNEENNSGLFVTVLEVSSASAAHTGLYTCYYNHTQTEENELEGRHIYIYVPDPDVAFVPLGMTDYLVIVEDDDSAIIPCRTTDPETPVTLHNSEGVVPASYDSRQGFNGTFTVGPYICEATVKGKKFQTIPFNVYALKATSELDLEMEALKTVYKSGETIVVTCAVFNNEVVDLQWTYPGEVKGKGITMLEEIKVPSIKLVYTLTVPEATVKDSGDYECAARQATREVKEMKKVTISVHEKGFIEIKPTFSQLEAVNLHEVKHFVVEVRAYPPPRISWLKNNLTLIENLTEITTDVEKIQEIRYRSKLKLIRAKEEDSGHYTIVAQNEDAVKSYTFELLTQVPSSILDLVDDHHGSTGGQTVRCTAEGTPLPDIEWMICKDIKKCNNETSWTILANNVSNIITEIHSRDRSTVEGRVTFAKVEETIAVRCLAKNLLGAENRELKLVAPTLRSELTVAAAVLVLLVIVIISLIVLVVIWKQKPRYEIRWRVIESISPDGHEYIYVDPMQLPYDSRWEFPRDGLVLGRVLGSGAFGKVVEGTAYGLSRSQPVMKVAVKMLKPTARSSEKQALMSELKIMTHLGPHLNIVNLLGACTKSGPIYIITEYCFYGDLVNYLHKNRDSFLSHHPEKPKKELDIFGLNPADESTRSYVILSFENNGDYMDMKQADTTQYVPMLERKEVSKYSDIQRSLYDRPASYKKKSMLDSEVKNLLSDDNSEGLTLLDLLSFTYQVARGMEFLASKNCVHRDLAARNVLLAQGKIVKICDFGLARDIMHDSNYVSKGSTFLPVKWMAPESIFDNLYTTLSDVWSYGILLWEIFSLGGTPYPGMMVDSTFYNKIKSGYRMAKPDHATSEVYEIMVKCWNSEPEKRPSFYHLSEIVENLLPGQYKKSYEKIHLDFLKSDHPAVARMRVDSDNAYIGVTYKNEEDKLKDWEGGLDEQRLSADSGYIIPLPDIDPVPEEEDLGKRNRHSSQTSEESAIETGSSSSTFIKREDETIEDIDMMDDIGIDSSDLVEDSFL
Outline: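 Cells were washed in cold PBS, lysed in RIPA and immunoblotted for phospho and total proteins, including pPDGFRα Y849/PDGFRβ Y857 and β-actin.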

[11] = target: Macrophage colony-stimulating factor 1 receptor (Homo sapiens, UniProt P07333); assay: Inhibition of His-tagged recombinant human CSF1R expressed in baculovirus expression system after 1 hr by Z-lyte assay
Sequence of Macrophage colony-stimulating factor 1 receptor (P07333 whole entry): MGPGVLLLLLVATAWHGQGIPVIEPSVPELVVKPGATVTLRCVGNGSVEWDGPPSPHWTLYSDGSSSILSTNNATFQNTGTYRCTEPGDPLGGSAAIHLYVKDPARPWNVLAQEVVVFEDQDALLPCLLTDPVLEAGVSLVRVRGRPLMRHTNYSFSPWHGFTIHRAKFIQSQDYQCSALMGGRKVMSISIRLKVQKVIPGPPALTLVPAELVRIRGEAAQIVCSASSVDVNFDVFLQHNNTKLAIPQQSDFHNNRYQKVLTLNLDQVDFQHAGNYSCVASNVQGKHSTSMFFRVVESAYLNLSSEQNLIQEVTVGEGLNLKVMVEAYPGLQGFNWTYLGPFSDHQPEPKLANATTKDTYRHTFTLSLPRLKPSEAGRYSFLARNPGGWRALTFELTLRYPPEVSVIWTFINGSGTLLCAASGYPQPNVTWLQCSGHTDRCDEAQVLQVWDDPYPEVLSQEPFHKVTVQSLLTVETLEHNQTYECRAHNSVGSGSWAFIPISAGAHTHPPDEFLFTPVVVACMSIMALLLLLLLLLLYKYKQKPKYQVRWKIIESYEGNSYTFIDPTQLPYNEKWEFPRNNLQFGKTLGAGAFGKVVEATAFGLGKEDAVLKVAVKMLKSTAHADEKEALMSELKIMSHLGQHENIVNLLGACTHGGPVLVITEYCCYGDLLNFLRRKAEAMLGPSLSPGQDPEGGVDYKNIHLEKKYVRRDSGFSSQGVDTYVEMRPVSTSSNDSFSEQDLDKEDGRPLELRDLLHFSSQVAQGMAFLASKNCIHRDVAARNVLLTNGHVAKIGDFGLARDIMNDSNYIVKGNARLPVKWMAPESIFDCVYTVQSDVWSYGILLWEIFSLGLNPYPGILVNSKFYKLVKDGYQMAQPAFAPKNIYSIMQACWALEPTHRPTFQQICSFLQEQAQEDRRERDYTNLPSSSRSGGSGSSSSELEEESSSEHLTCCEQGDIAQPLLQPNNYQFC

[12] = Antiproliferative activity against FLT3-ITD dependent human MOLM14 cells assessed as reduction in cell viability after 72 hrs by celltiter-glo/CCK8 assay; type: functional; details: MOLM-14, 72 h; outline: as §2
[13] = target: Mast/stem cell growth factor receptor Kit (Homo sapiens) (UniProt P10721); assay: Inhibition of cKIT in human GISTT1 cells assessed as suppression of ERK phosphorylation at T202/Y204 up to 10 uM after 2 hrs by Western blot analysis; type: cell-based
[14] = system: GISTT1; assay: Antitumor activity against human GISTT1 cells xenografted in nu/nu mouse assessed as suppression of proliferation at 25 to 100 mg/kg/day administered through oral gavage after 21 days by Ki67 assay; type: functional, organism-based
Outline: (§4)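 Female nu/nu mice, 6 weeks old, received 5 × 10⁶ GIST-T1 cells in PBS/Matrigel (1:1) subcutaneously in the right flank. At 100−200 mm³, six mice per group were dosed daily by oral gavage at 25, 50 or 100 mg/kg/d in 0.5% methylcellulose/0.4% Tween80, or vehicle. Tumor volume was taken as (W²×L)/2, with body weight and tumor measured daily. Tumors were stained for Ki67 (IHC, 1:50 antibody) and by TUNEL.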

[15] = target: Epithelial discoidin domain-containing receptor 1 (Homo sapiens, UniProt Q08345); assay: Inhibition of human wild type partial length DDR1 expressed in bacterial expression system assessed as residual activity at 1 uM by KinomeScan method
Outline: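 KinomeScan competitive binding panel of 468 kinases and mutants, compound tested at 1 μM; read-out is percent activity remaining (binding relative to control).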

[16] = Antitumor activity against human GISTT1 cells xenografted in nu/nu mouse assessed as tumor growth inhibition at 100 mg/kg/day administered through oral gavage after 21 days; type: functional; details: 504 h, read-out: TGI; outline: as §4
[17] = system: Mast/stem cell growth factor receptor Kit (Homo sapiens), P10721 [V559D,V654A]; assay: Inhibition of Tel-fused cKIT V559D/V654A double mutant (unknown origin) transfected in mouse BAF3 cells assessed as decrease in cell proliferation after 72 hrs by celltiter-glo/CCK8 assay; type: cell-based; outline: as §3
Sequence of Mast/stem cell growth factor receptor Kit (Homo sapiens), P10721 [V559D,V654A] (P10721 whole entry V559D/V654A, the tested form may be a part): as the sequence (P10721 whole entry, the tested form may be a part) above, with V559D, V654A counted along it

[18] = Oral bioavailability in Sprague-Dawley rat plasma at 10 mg/kg; type: ADME, organism-based
Outline: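 Male Sprague–Dawley rats, 8 weeks old, six in total, fasted overnight; compound dissolved in 5% DMSO/40% PEG400/55% saline (1 mg/mL dosing solution), given iv or orally. About 0.2 mL jugular blood taken with heparin at 1 min–8 h (iv) or 5 min–24 h (oral); plasma separated at 2–8 °C and stored at −80 °C before analysis.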

[19] = target: Mast/stem cell growth factor receptor Kit (Homo sapiens) (UniProt P10721); assay: Inhibition of cKIT autophosphorylation at Y719 in human GISTT1 cells up to 10 uM after 2 hrs by Western blot analysis; type: cell-based
[20] = target: Platelet-derived growth factor receptor beta (Homo sapiens, UniProt P09619); assay: Inhibition of N-terminal GST-tagged recombinant human PDGFRbeta (amino acids 557-end) expressed in baculovirus infected insect Sf9 cells using Poly(4:1 Glu, Tyr) peptide as substrate after 1 hr by promega ADP-glo assay
Sequence of Platelet-derived growth factor receptor beta (P09619 whole entry, the tested form may be a part): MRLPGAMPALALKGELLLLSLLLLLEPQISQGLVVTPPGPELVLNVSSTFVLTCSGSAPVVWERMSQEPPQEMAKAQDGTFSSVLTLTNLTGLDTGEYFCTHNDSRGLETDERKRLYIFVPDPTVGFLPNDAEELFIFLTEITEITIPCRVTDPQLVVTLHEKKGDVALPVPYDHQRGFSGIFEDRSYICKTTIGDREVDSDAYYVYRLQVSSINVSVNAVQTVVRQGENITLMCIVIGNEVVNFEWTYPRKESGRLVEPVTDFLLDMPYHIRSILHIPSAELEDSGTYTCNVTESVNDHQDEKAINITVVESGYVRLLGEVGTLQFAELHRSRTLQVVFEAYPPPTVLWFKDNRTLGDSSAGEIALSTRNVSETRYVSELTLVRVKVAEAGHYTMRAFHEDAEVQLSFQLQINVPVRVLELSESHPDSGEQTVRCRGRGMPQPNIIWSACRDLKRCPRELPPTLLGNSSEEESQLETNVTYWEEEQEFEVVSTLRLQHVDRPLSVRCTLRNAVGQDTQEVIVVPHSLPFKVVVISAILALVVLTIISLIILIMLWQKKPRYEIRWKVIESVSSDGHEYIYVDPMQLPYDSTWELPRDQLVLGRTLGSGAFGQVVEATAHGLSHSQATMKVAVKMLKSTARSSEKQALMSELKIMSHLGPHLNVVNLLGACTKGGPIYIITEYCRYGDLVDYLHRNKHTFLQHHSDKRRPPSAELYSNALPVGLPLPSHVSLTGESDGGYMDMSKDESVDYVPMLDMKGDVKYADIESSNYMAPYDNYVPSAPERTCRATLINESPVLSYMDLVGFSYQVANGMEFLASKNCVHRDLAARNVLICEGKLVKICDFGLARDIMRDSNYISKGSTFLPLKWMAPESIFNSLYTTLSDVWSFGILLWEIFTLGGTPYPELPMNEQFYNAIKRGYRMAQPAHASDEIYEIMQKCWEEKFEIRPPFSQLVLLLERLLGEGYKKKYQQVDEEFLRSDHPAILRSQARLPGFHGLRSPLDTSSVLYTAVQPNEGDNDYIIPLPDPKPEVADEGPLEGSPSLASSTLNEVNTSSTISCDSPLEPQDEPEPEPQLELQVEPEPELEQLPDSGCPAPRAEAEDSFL
Outline: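 ADP-Glo luminescence assay. PDGFRβ (10 ng/μL, 9 μL) with poly(Glu4,Tyr1) substrate (0.4 μg/μL) and 100 μM ATP, serially diluted inhibitor, 1 h at 37 °C. ADP-Glo reagent was added for 40 min, then detection reagent for 30 min. IC50 was taken from the dose−response fit.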

[21] = system: GIST48B; assay: Induction of apoptosis in human GIST48B cells assessed as PARP cleavage up to 3 uM after 72 hrs by Western blot analysis; type: functional, cell-based

With `Cc1ccc(NC(=O)c2cccc(C(F)(F)F)c2)cc1OC1CCN(C(=O)c2ccncc2)CC1` the inhibition [1] was “inactive”, the AUC(0-t) [2] was 198 ng·h/mL and the GI50 [3] was > 10000 nM. For the same compound, the GI50 [4] was > 10000 nM, the inhibition [5] was “inactive” and the AUC(0-t) [6] was 715 ng·h/mL. The inhibition [7] was “Active”, the GI50 [8] was > 10000 nM and the inhibition [9] was “Active”. For the same compound, the inhibition [10] was “Active”, the IC50 [11] was 133 nM and the GI50 [12] was > 10000 nM. For the same compound, the inhibition [13] was “Active”, the Activity [14] was “Active” and the Activity [15] was 0.15%. It also gave an inhibition in vivo at 100 mg/kg/day [16] of 49%, a GI50 [17] of 1050 nM and a bioavailability [18] of 36.1%. The inhibition [19] was “Active”, the IC50 [20] was 120 nM and the Activity [21] was “inactive”.
